ChEMBL document CHEMBL1255446, “Combinations of mutations in the connection domain of human immunodeficiency virus type 1 reverse transcriptase: assessing the impact on nucleoside and nonnucleoside reverse transcriptase inhibitor resistance” (2010)

Test system: Human immunodeficiency virus 1
Assay: Antiviral activity against HIV1 with RT connection domain G190A/N348Ib mutant transfected in HEK293 cells assessed as inhibition of viral replication relative to HIV1 NL4-3
Type: functional
Outline: (§1)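 Single-replication-cycle (PhenoSense) assay. Site-directed mutant RT pseudoviruses were made by cotransfecting 293 cells with RTV plasmid plus an amphotropic MLV Env plasmid, harvested at 48 h, and used to infect fresh 293 cells. Serial drug dilutions were added before infection. Luciferase was read ~72 h post-infection, % inhibition was computed, and EC50 was taken from the curves. Values are fold change versus NL4-3 reference run in the same experiment.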

Structure (SMILES)	fold change (FC)
Cc1ccnc2c1NC(=O)c1cccnc1N2C1CC1 [NEVIRAPINE]	>400
Cc1cn([C@H]2C[C@H](N=[N+]=[N-])[C@@H](CO)O2)c(=O)[nH]c1=O [ZIDOVUDINE]	2

Test system: Human immunodeficiency virus 1
Assay: Antiviral activity against HIV1 with RT connection domain G190A/T369I mutant transfected in HEK293 cells assessed as inhibition of viral replication relative to HIV1 NL4-3
Type: functional
Outline: as §1

Structure (SMILES)	fold change (FC)
Cc1ccnc2c1NC(=O)c1cccnc1N2C1CC1 [NEVIRAPINE]	>400
Cc1cn([C@H]2C[C@H](N=[N+]=[N-])[C@@H](CO)O2)c(=O)[nH]c1=O [ZIDOVUDINE]	1.7

Test system: Human immunodeficiency virus 1
Assay: Antiviral activity against HIV1 with RT connection domain G190A/T369I/N348I mutant transfected in HEK293 cells assessed as inhibition of viral replication relative to HIV1 NL4-3
Type: functional
Outline: as §1

Structure (SMILES)	fold change (FC)
Cc1ccnc2c1NC(=O)c1cccnc1N2C1CC1 [NEVIRAPINE]	>400
Cc1cn([C@H]2C[C@H](N=[N+]=[N-])[C@@H](CO)O2)c(=O)[nH]c1=O [ZIDOVUDINE]	4.2

Test system: Human immunodeficiency virus 1
Assay: Antiviral activity against HIV1 with RT connection domain G190S mutant transfected in HEK293 cells assessed as inhibition of viral replication relative to HIV1 NL4-3
Type: functional
Outline: as §1

Structure (SMILES)	fold change (FC)
Cc1ccnc2c1NC(=O)c1cccnc1N2C1CC1 [NEVIRAPINE]	145
Cc1cn([C@H]2C[C@H](N=[N+]=[N-])[C@@H](CO)O2)c(=O)[nH]c1=O [ZIDOVUDINE]	0.8

Test system: Human immunodeficiency virus 1
Assay: Antiviral activity against HIV1 with RT connection domain G190S/N348I mutant transfected in HEK293 cells assessed as inhibition of viral replication relative to HIV1 NL4-3
Type: functional
Outline: as §1

Structure (SMILES)	fold change (FC)
Cc1ccnc2c1NC(=O)c1cccnc1N2C1CC1 [NEVIRAPINE]	>400
Cc1cn([C@H]2C[C@H](N=[N+]=[N-])[C@@H](CO)O2)c(=O)[nH]c1=O [ZIDOVUDINE]	1.7

Test system: Human immunodeficiency virus 1
Assay: Antiviral activity against HIV1 with RT connection domain G190S/T369I mutant transfected in HEK293 cells assessed as inhibition of viral replication relative to HIV1 NL4-3
Type: functional
Outline: as §1

Structure (SMILES)	fold change (FC)
Cc1ccnc2c1NC(=O)c1cccnc1N2C1CC1 [NEVIRAPINE]	>400
Cc1cn([C@H]2C[C@H](N=[N+]=[N-])[C@@H](CO)O2)c(=O)[nH]c1=O [ZIDOVUDINE]	0.7

Test system: Human immunodeficiency virus 1
Assay: Antiviral activity against HIV1 with RT connection domain G190S/T369I/N348I mutant transfected in HEK293 cells assessed as inhibition of viral replication relative to HIV1 NL4-3
Type: functional
Outline: as §1

Structure (SMILES)	fold change (FC)
Cc1ccnc2c1NC(=O)c1cccnc1N2C1CC1 [NEVIRAPINE]	>400
Cc1cn([C@H]2C[C@H](N=[N+]=[N-])[C@@H](CO)O2)c(=O)[nH]c1=O [ZIDOVUDINE]	5.8

Test system: Human immunodeficiency virus 1
Assay: Antiviral activity against HIV1 with RT connection domain L100I mutant transfected in HEK293 cells assessed as inhibition of viral replication relative to HIV1 NL4-3
Type: functional
Outline: as §1

Structure (SMILES)	fold change (FC)
Cc1ccnc2c1NC(=O)c1cccnc1N2C1CC1 [NEVIRAPINE]	2.1
Cc1cn([C@H]2C[C@H](N=[N+]=[N-])[C@@H](CO)O2)c(=O)[nH]c1=O [ZIDOVUDINE]	0.1

Test system: Human immunodeficiency virus 1
Assay: Antiviral activity against HIV1 with RT connection domain L100I/N348I mutant transfected in HEK293 cells assessed as inhibition of viral replication relative to HIV1 NL4-3
Type: functional
Outline: as §1

Structure (SMILES)	fold change (FC)
Cc1ccnc2c1NC(=O)c1cccnc1N2C1CC1 [NEVIRAPINE]	5.3
Cc1cn([C@H]2C[C@H](N=[N+]=[N-])[C@@H](CO)O2)c(=O)[nH]c1=O [ZIDOVUDINE]	0.3

Test system: Human immunodeficiency virus 1
Assay: Antiviral activity against HIV1 with RT connection domain L100I/T369I mutant transfected in HEK293 cells assessed as inhibition of viral replication relative to HIV1 NL4-3
Type: functional
Outline: as §1

Structure (SMILES)	fold change (FC)
Cc1ccnc2c1NC(=O)c1cccnc1N2C1CC1 [NEVIRAPINE]	4.8
Cc1cn([C@H]2C[C@H](N=[N+]=[N-])[C@@H](CO)O2)c(=O)[nH]c1=O [ZIDOVUDINE]	0.2

Test system: Human immunodeficiency virus 1
Assay: Antiviral activity against HIV1 with RT connection domain L100I/T369I/N348I mutant transfected in HEK293 cells assessed as inhibition of viral replication relative to HIV1 NL4-3
Type: functional
Outline: as §1

Structure (SMILES)	fold change (FC)
Cc1ccnc2c1NC(=O)c1cccnc1N2C1CC1 [NEVIRAPINE]	56.3
Cc1cn([C@H]2C[C@H](N=[N+]=[N-])[C@@H](CO)O2)c(=O)[nH]c1=O [ZIDOVUDINE]	0.5

Test system: Human immunodeficiency virus 1
Assay: Antiviral activity against HIV1 with RT connection domain T369I mutant transfected in HEK293 cells assessed as inhibition of viral replication relative to HIV1 NL4-3
Type: functional
Outline: as §1

Structure (SMILES)	fold change (FC)
Cc1ccnc2c1NC(=O)c1cccnc1N2C1CC1 [NEVIRAPINE]	8.4
Cc1cn([C@H]2C[C@H](N=[N+]=[N-])[C@@H](CO)O2)c(=O)[nH]c1=O [ZIDOVUDINE]	2.7

Test system: Human immunodeficiency virus 1
Assay: Antiviral activity against HIV1 with RT connection domain T369V mutant transfected in HEK293 cells assessed as inhibition of viral replication relative to HIV1 NL4-3
Type: functional
Outline: as §1

Structure (SMILES)	fold change (FC)
Cc1ccnc2c1NC(=O)c1cccnc1N2C1CC1 [NEVIRAPINE]	9.2
Cc1cn([C@H]2C[C@H](N=[N+]=[N-])[C@@H](CO)O2)c(=O)[nH]c1=O [ZIDOVUDINE]	2.1

Test system: Human immunodeficiency virus 1
Assay: Antiviral activity against HIV1 with RT connection domain N348I mutant transfected in HEK293 cells assessed as inhibition of viral replication relative to HIV1 NL4-3
Type: functional
Outline: as §1

Structure (SMILES)	fold change (FC)
Cc1ccnc2c1NC(=O)c1cccnc1N2C1CC1 [NEVIRAPINE]	4.1
Cc1cn([C@H]2C[C@H](N=[N+]=[N-])[C@@H](CO)O2)c(=O)[nH]c1=O [ZIDOVUDINE]	2.4

Test system: Human immunodeficiency virus 1
Assay: Antiviral activity against HIV1 with RT connection domain T369I/N348I mutant transfected in HEK293 cells assessed as inhibition of viral replication relative to HIV1 NL4-3
Type: functional
Outline: as §1

Structure (SMILES)	fold change (FC)
Cc1ccnc2c1NC(=O)c1cccnc1N2C1CC1 [NEVIRAPINE]	58.6
Cc1cn([C@H]2C[C@H](N=[N+]=[N-])[C@@H](CO)O2)c(=O)[nH]c1=O [ZIDOVUDINE]	5.4

Test system: Human immunodeficiency virus 1
Assay: Antiviral activity against HIV1 with RT connection domain K103N mutant transfected in HEK293 cells assessed as inhibition of viral replication relative to HIV1 NL4-3
Type: functional
Outline: as §1

Structure (SMILES)	fold change (FC)
Cc1ccnc2c1NC(=O)c1cccnc1N2C1CC1 [NEVIRAPINE]	81
Cc1cn([C@H]2C[C@H](N=[N+]=[N-])[C@@H](CO)O2)c(=O)[nH]c1=O [ZIDOVUDINE]	1.1

Test system: Human immunodeficiency virus 1
Assay: Antiviral activity against HIV1 with RT connection domain K103N/N348I mutant transfected in HEK293 cells assessed as inhibition of viral replication relative to HIV1 NL4-3
Type: functional
Outline: as §1

Structure (SMILES)	fold change (FC)
Cc1ccnc2c1NC(=O)c1cccnc1N2C1CC1 [NEVIRAPINE]	>400
Cc1cn([C@H]2C[C@H](N=[N+]=[N-])[C@@H](CO)O2)c(=O)[nH]c1=O [ZIDOVUDINE]	2.6

Test system: Human immunodeficiency virus 1
Assay: Antiviral activity against HIV1 with RT connection domain K103N/T369I mutant transfected in HEK293 cells assessed as inhibition of viral replication relative to HIV1 NL4-3
Type: functional
Outline: as §1

Structure (SMILES)	fold change (FC)
Cc1ccnc2c1NC(=O)c1cccnc1N2C1CC1 [NEVIRAPINE]	>400
Cc1cn([C@H]2C[C@H](N=[N+]=[N-])[C@@H](CO)O2)c(=O)[nH]c1=O [ZIDOVUDINE]	2.3

Test system: Human immunodeficiency virus 1
Assay: Antiviral activity against HIV1 with RT connection domain K103N/T369I/N348I mutant transfected in HEK293 cells assessed as inhibition of viral replication relative to HIV1 NL4-3
Type: functional
Outline: as §1

Structure (SMILES)	fold change (FC)
Cc1ccnc2c1NC(=O)c1cccnc1N2C1CC1 [NEVIRAPINE]	>400
Cc1cn([C@H]2C[C@H](N=[N+]=[N-])[C@@H](CO)O2)c(=O)[nH]c1=O [ZIDOVUDINE]	7.9

Test system: Human immunodeficiency virus 1
Assay: Antiviral activity against HIV1 with RT connection domain Y181C mutant transfected in HEK293 cells assessed as inhibition of viral replication relative to HIV1 NL4-3
Type: functional
Outline: as §1

Structure (SMILES)	fold change (FC)
Cc1ccnc2c1NC(=O)c1cccnc1N2C1CC1 [NEVIRAPINE]	317
Cc1cn([C@H]2C[C@H](N=[N+]=[N-])[C@@H](CO)O2)c(=O)[nH]c1=O [ZIDOVUDINE]	0.3

Test system: Human immunodeficiency virus 1
Assay: Antiviral activity against HIV1 with RT connection domain Y181C/N348I mutant transfected in HEK293 cells assessed as inhibition of viral replication relative to HIV1 NL4-3
Type: functional
Outline: as §1

Structure (SMILES)	fold change (FC)
Cc1ccnc2c1NC(=O)c1cccnc1N2C1CC1 [NEVIRAPINE]	>400
Cc1cn([C@H]2C[C@H](N=[N+]=[N-])[C@@H](CO)O2)c(=O)[nH]c1=O [ZIDOVUDINE]	0.7

Test system: Human immunodeficiency virus 1
Assay: Antiviral activity against HIV1 with RT connection domain Y181C/T369I mutant transfected in HEK293 cells assessed as inhibition of viral replication relative to HIV1 NL4-3
Type: functional
Outline: as §1

Structure (SMILES)	fold change (FC)
Cc1ccnc2c1NC(=O)c1cccnc1N2C1CC1 [NEVIRAPINE]	>400
Cc1cn([C@H]2C[C@H](N=[N+]=[N-])[C@@H](CO)O2)c(=O)[nH]c1=O [ZIDOVUDINE]	0.9

Test system: Human immunodeficiency virus 1
Assay: Antiviral activity against HIV1 with RT connection domain Y181C/T369I/N348I mutant transfected in HEK293 cells assessed as inhibition of viral replication relative to HIV1 NL4-3
Type: functional
Outline: as §1

Structure (SMILES)	fold change (FC)
Cc1ccnc2c1NC(=O)c1cccnc1N2C1CC1 [NEVIRAPINE]	>400
Cc1cn([C@H]2C[C@H](N=[N+]=[N-])[C@@H](CO)O2)c(=O)[nH]c1=O [ZIDOVUDINE]	2.2

Test system: Human immunodeficiency virus 1
Assay: Antiviral activity against HIV1 with RT connection domain G190A mutant transfected in HEK293 cells assessed as inhibition of viral replication relative to HIV1 NL4-3
Type: functional
Outline: as §1

Structure (SMILES)	fold change (FC)
Cc1ccnc2c1NC(=O)c1cccnc1N2C1CC1 [NEVIRAPINE]	127.7
Cc1cn([C@H]2C[C@H](N=[N+]=[N-])[C@@H](CO)O2)c(=O)[nH]c1=O [ZIDOVUDINE]	1.1
